Data reported in ChEMBL document CHEMBL3822362, “Effects of N-Substitutions on the Tetrahydroquinoline (THQ) Core of Mixed-Efficacy μ-Opioid Receptor (MOR)/δ-Opioid Receptor (DOR) Ligands” (J Med Chem, 2016).
pEC50, pKi: −log10 of the molar value. Activity calls are given as the source filed them.

Columns and labels:
Mu-type opioid receptor [1] = biological target: T1, Mu-type opioid receptor (Rattus norvegicus, UniProt P33535); experiment: Displacement of [3H]diprenorphine from rat MOR transfected in rat C6 cell membranes after 1 hr by liquid scintillation counting
Method in brief: (§1)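 Membranes (20 μg protein/tube) in 50 mM Tris-HCl pH 7.4 with 0.2 nM [3H]diprenorphine and varying peptidomimetic concentrations, 1 h at room temperature to equilibrium. GF/C filtration, five buffer washes, scintillation counting. Nonspecific binding with 10 μM naloxone.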

[2] = biological target: T2, Delta-type opioid receptor (Rattus norvegicus, UniProt P33533); experiment: Displacement of [3H]diprenorphine from rat DOR transfected in rat C6 cell membranes after 1 hr by liquid scintillation counting; method in brief: as §1
[3] = biological target: T3, Kappa-type opioid receptor (Homo sapiens, UniProt P41145); experiment: Displacement of [3H]diprenorphine from human KOR expressed in CHO cell membranes after 1 hr by liquid scintillation counting; method in brief: as §1
[4] = biological target: Mu-type opioid receptor (Rattus norvegicus) (UniProt P33535); experiment: Agonist activity at rat MOR transfected in rat C6 cell membranes at 10 uM after 1 hr by [35S]GTPgammaS assay relative to DAMGO; format: functional
Method in brief: (§2)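 Membranes (10–20 μg protein) from cells grown to confluence in DMEM/10% FBS, incubated 1 h at 25 °C in 50 mM Tris-HCl, 100 mM NaCl, 5 mM MgCl2, pH 7.4 with 0.1 nM [35S]GTPγS, 30 μM GDP and varying peptidomimetic concentrations. Filtered on GF/C, counted by scintillation. % stimulation relative to 10 μM DAMGO (MOR), DPDPE (DOR) or U69,593 (KOR).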

[5] = biological target: Delta-type opioid receptor (Rattus norvegicus) (UniProt P33533); experiment: Agonist activity at rat DOR transfected in rat C6 cell membranes at 10 uM after 1 hr by [35S]GTPgammaS assay relative to DPDPE; format: functional; method in brief: as §2
[6] = biological target: T3, Kappa-type opioid receptor; experiment: Agonist activity at human KOR expressed in CHO cell membranes at 10 uM after 1 hr by [35S]GTPgammaS assay relative to U69,593; format: functional; method in brief: as §2
Mu-type opioid receptor [7] = biological target: T1, Mu-type opioid receptor; experiment: Agonist activity at rat MOR transfected in rat C6 cell membranes after 1 hr by [35S]GTPgammaS assay; format: functional; method in brief: as §2
[8] = biological target: T2, Delta-type opioid receptor; experiment: Agonist activity at rat DOR transfected in rat C6 cell membranes after 1 hr by [35S]GTPgammaS assay; format: functional; details: for pEC50: read-out: EC50; for EC50: c6; method in brief: as §2
[9] = biological target: T3, Kappa-type opioid receptor; experiment: Agonist activity at human KOR expressed in CHO cell membranes after 1 hr by [35S]GTPgammaS assay; format: functional; details: for pEC50: read-out: EC50; for EC50: cho; method in brief: as §2
Mus musculus [10] = experiment: Antinociceptive activity in C57BL/6 mouse assessed as latency time to tail flick at 10 mg/kg, ip measured at 30 min interval by warm water tail withdrawal assay; format: functional
Method in brief: (§3)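 Adult male C57BL/6 mice, 20–30 g, 8–16 weeks. Saline ip, baseline read 30 min later. Then three increasing ip doses every 30 min, in water or 1:1:8 ethanol:Alkumuls:water, giving cumulative 1, 3.2 and 10 mg/kg. Tail tip (2–3 cm) put in 50 °C water 30 min after each injection; latency to withdraw or flick read, 20 s cutoff; n = 3.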

Mus musculus [11] = experiment: Antinociceptive activity in C57BL/6 mouse assessed as increase in latency time to tail flick at 1 to 10 mg/kg, ip measured at 30 min interval by warm water tail withdrawal assay; format: functional, organism-based; method in brief: as §3
Mus musculus [12] = experiment: Antinociceptive activity in C57BL/6 mouse assessed as increase in latency time to tail flick at 1 to 3.2 mg/kg, ip measured at 30 min interval by warm water tail withdrawal assay; format: functional, organism-based; method in brief: as §3
Mus musculus [13] = experiment: Antinociceptive activity in C57BL/6 mouse assessed as time duration of action at 10 mg/kg, ip by warm water tail withdrawal assay; format: functional
Method in brief: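 Male C57BL/6 mice given a single 10 mg/kg ip dose. Tail-withdrawal latency in 50 °C water (2–3 cm tail tip, 20 s cutoff) read at varying times after dosing to follow duration of antinociception; n = 3.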

T3 sequence (P41145 whole entry): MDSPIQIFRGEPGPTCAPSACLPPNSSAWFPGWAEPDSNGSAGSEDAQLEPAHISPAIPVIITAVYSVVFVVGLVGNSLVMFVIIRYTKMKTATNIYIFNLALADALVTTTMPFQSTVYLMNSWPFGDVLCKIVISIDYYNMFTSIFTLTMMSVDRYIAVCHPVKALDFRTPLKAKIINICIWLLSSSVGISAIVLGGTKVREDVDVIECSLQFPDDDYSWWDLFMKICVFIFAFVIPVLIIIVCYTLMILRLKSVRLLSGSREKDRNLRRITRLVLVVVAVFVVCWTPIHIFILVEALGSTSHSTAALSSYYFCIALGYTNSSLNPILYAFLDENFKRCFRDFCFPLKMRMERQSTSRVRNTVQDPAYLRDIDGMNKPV
Sequence of Delta-type opioid receptor (Rattus norvegicus) (P33533 whole entry): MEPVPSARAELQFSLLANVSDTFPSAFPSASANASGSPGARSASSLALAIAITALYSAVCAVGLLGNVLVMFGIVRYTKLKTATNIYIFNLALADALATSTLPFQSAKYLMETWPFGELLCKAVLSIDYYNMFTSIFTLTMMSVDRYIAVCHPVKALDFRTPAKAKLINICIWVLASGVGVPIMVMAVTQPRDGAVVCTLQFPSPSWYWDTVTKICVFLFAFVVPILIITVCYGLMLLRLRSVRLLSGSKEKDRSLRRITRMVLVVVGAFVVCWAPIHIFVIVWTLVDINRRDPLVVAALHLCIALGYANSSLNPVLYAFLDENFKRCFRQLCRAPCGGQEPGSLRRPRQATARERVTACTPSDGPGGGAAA
T2 sequence (P33533 whole entry): as above
Sequence of Mu-type opioid receptor (Rattus norvegicus) (P33535 whole entry): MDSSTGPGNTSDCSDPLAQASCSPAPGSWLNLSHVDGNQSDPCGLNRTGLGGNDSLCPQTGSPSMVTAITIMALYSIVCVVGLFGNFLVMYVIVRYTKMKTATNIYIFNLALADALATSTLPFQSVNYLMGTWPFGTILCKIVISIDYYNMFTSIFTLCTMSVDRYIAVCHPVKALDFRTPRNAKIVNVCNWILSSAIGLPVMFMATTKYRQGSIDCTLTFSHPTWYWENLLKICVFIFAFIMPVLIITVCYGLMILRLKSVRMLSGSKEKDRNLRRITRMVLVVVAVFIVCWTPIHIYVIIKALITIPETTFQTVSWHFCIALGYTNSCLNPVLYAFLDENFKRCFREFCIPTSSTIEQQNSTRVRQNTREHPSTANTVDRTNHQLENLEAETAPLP
T1 sequence (P33535 whole entry): as above

Structure (SMILES)	pKi (Mu-type opioid receptor [1])	pKi [2]	pKi [3]	Emax [4]	Emax [5]	Emax [6]	pEC50 (Mu-type opioid receptor [7])	pEC50 [8]	pEC50 [9]	Time (Mus musculus [10])	EC50 [8]	EC50 [9]	Activity (Mus musculus [11])	Activity (Mus musculus [12])	Time (Mus musculus [13])
Cc1cc(O)cc(C)c1C[C@H](N)C(=O)N[C@@H]1CCN(C(=O)C2CC2)c2ccc(Cc3ccccc3)cc21	10.00	9.46	7.60	88%	69%	32%	8.74	8.00	6.00	11 s	–	–	–	–	–
COC(=O)N1CC[C@@H](NC(=O)[C@@H](N)Cc2c(C)cc(O)cc2C)c2cc(Cc3ccc4ccccc4c3)ccc21	9.49	9.00	6.72	110%	–	–	9.41	–	–	–	Not Active	Not Active	inactive	–	–
Cc1cc(O)cc(C)c1C[C@H](N)C(=O)N[C@@H]1CCN(C(=O)c2ccccc2)c2ccc(Cc3ccccc3)cc21	10.10	9.62	7.41	74%	–	16%	8.59	–	6.37	–	Not Active	–	inactive	–	–
CCCC(=O)N1CC[C@@H](NC(=O)[C@@H](N)Cc2c(C)cc(O)cc2C)c2cc(Cc3ccccc3)ccc21	10.00	9.00	7.30	53%	44%	22%	8.46	8.09	< 5.92	–	–	–	–	–	–
Cc1cc(O)cc(C)c1C[C@H](N)C(=O)N[C@@H]1CCN(CC(=O)O)c2ccc(Cc3ccccc3)cc21	8.36	7.17	6.55	87%	inactive	inactive	7.11	–	–	–	Not Active	Not Active	–	–	–
CC(=O)N1CC[C@@H](NC(=O)[C@@H](N)Cc2c(C)cc(O)cc2C)c2cc(Cc3ccccc3)ccc21	–	–	–	–	–	–	–	–	–	–	–	–	inactive	–	–
Cc1cc(O)cc(C)c1C[C@H](N)C(=O)N[C@@H]1CCN(C(=O)C(C)C)c2ccc(Cc3ccccc3)cc21	9.42	9.28	7.12	95%	52%	41%	8.02	7.60	< 5.89	–	–	–	inactive	–	–
Cc1cc(O)cc(C)c1C[C@H](N)C(=O)N[C@@H]1CCN(CC(N)=O)c2ccc(Cc3ccccc3)cc21	9.64	8.70	8.37	99%	34%	49%	8.82	6.57	6.42	–	–	–	inactive	–	–
Cc1cc(O)cc(C)c1C[C@H](N)C(=O)N[C@@H]1CCNc2ccc(Cc3ccccc3)cc21	–	–	–	–	–	–	–	–	–	–	–	–	–	inactive	1 h
COC(=O)N1CC[C@@H](NC(=O)[C@@H](N)Cc2c(C)cc(O)cc2C)c2cc(Cc3ccccc3)ccc21	9.72	9.29	7.54	95%	40%	28%	9.11	7.85	6.60	20 s	–	–	–	–	1 h
CCOC(=O)CN1CC[C@@H](NC(=O)[C@@H](N)Cc2c(C)cc(O)cc2C)c2cc(Cc3ccccc3)ccc21	9.43	9.24	7.82	79%	34%	24%	8.29	7.82	< 5.89	–	–	–	–	–	–
CCCC(=O)N1CC[C@@H](NC(=O)[C@@H](N)Cc2c(C)cc(O)cc2C)c2cc(Cc3ccc4ccccc4c3)ccc21	9.85	9.10	7.19	92%	inactive	inactive	9.05	–	–	–	Not Active	Not Active	inactive	–	–
CCC(=O)N1CC[C@@H](NC(=O)[C@@H](N)Cc2c(C)cc(O)cc2C)c2cc(Cc3ccc4ccccc4c3)ccc21	9.55	9.68	7.24	75%	–	15%	7.89	–	< 5.85	–	Not Active	–	inactive	–	–
CCC(=O)N1CC[C@@H](NC(=O)[C@@H](N)Cc2c(C)cc(O)cc2C)c2cc(Cc3ccccc3)ccc21	9.92	8.96	7.40	96%	58%	32%	8.41	7.49	6.06	–	–	–	–	–	–
Cc1cc(O)cc(C)c1C[C@H](N)C(=O)N[C@@H]1CCN(C(=O)C2CCC2)c2ccc(Cc3ccccc3)cc21	9.64	9.82	7.25	94%	58%	inactive	8.68	8.29	–	–	–	Not Active	inactive	–	–
COCC(=O)N1CC[C@@H](NC(=O)[C@@H](N)Cc2c(C)cc(O)cc2C)c2cc(Cc3ccccc3)ccc21	9.82	8.68	7.47	91%	47%	38%	8.52	7.17	< 5.77	–	–	–	inactive	–	–
